From PubChem
M5 PAM: human M5 muscarinic receptor positive allosteric modulators, primary screen, CHO-K1 cells, Fluo-8 calcium fluorescence. 0.3% of 360,000 active. activation, % at 3 µM. Muscarinic acetylcholine receptor M5 (Homo sapiens), P08912. CHO-K1 hM5, ACh EC20 PAM; 0% = ACh EC20, 100% = ACh EC100;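 active means activation above the run cutoff, the mean activation of all test compounds plus 3 SD, cut at about 18% in these data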
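System: CHO-K1 cell line with stable human muscarinic M5 receptor expression | Also added: EC20 acetylcholine as agonist stimulus | Compound: One concentration, 3 µM final (nominal) | Timing: Fluo-8 loading 80 min at 37 °C plus 30 min room temperature | Measured by: Fluo-8 calcium dye fluorescence, kinetic read | Read-out basis: % activation, ACh-normalized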
M4 ag: human M4 muscarinic receptor agonists, primary screen, CHO-K1 cells, Fluo-8 calcium fluorescence; Muscarinic acetylcholine receptor M4 (Homo sapiens), P08173; CHO-K1 hM4/Gqi5; vehicle 0%, full acetylcholine response 100%; 0.14% of 360,000 active; activation, % at 3 µM;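 active means activation above the run mean over all test wells plus 3 SD, cut at about 32% in these data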;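 further: peak over basal fluorescence ratio per well then scaled between controls; 0% = DMSO wells and 100% = acetylcholine at EC100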
Target sequence (P08173 whole entry, looked up): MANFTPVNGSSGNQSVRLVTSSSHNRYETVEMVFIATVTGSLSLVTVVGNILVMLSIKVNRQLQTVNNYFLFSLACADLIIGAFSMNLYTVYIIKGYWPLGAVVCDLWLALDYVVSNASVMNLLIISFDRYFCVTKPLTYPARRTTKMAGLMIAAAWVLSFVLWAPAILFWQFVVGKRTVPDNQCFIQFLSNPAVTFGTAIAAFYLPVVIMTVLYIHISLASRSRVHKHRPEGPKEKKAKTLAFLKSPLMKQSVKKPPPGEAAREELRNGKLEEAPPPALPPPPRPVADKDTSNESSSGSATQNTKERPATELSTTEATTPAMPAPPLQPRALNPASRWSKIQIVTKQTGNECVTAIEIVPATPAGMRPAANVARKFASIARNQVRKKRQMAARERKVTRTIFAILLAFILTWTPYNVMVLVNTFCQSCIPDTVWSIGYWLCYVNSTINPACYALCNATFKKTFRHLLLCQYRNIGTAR
M5 ag: human M5 muscarinic receptor agonists, primary screen, CHO-K1 cells, Fluo-8 calcium fluorescence | CHO-K1 hM5 cells; 0% DMSO wells, 100% maximal acetylcholine response | Muscarinic acetylcholine receptor M5 (Homo sapiens), P08912 | AID 624037, 2012 | 0.19% of 360,000 active | activation, % at 3 µM;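 active means activation above the run's mean over test compounds plus 3 SD, cut at about 23% in these data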;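 further: signal is peak over basal fluorescence ratio across the kinetic read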
M4 PAM: human M4 muscarinic receptor positive allosteric modulators, primary screen, CHO-K1 cells, Fluo-8 calcium fluorescence; Muscarinic acetylcholine receptor M4 (Homo sapiens), P08173; CHO-K1 hM4/Gqi5, ACh EC20; 0% = ACh EC20, 100% = maximal ACh; activation, % at 3 µM; 0.4% of 360,000 active; AID 624126, 2012;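 active means activation above its plate's cutoff, the mean activation of sample wells plus 3 SD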
CHRM5 antagonist: human M5 muscarinic receptor antagonists, primary screen, CHO cells, Fluo-8 calcium fluorescence; CHO-hM5 cells, ACh EC80; inhibition, % at 3 µM; 0.59% of 360,000 active; AID 624040, 2012;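 active means inhibition above a per-plate cutoff, the mean of that plate's test compounds plus 3 SD, cut at about 27% in these data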;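 further: 0% = acetylcholine EC80 with DMSO and 100% = DMSO without agonist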
CHRM4 antagonist: human M4 muscarinic receptor antagonists, primary screen, CHO cells, Fluo-8 calcium fluorescence | CHO-hM4 cells, ACh EC80 | 0.73% of 360,000 active | inhibition, % at 3 µM | Muscarinic acetylcholine receptor M4 (Homo sapiens), P08173;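 active means inhibition above its plate's cutoff, the mean inhibition of sample wells plus 3 SD, cut at about 27% in these data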;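 further: 0% = acetylcholine EC80 with DMSO and 100% = DMSO without agonist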
* = called active by the depositor. An excerpt weighted towards active compounds, which were near 1.8% of everything screened.

SMILES	M5 PAM	M4 ag	M5 ag	M4 PAM	CHRM5 antagonist	CHRM4 antagonist
CN(C(=O)COC(=O)C1=COCCO1)C1(C#N)CCCCC1	15.8	0.6	4.7	12.6	1.6	-1.6
CSCC[C@H](NC(=O)c1ccc2ccccc2c1)C(=O)N1CCC2(CC1)NCCc1[nH]cnc12	-6.4	-0.5	-6.4	-13.3	27.2*	17.8
COc1cccc(N2CCN(c3ncnc4c3cnn4-c3ccc(C)cc3C)CC2)c1	-23.6	25.7	6.8	-11.1	46.7*	46.5*
Cc1ccc(-c2nc3c(Cl)cc(C(F)(F)F)cn3c2Cc2ccccc2C(F)(F)F)cc1	-1.5	1.1	-0.9	18.1	-2.6	-8.9
CCOC(=O)c1ccccc1NC(=O)COC(=O)CSc1ccccc1	2.0	0.5	-1.4	21.2*	-1.6	-3.5
CN1C(=O)c2cccc3c(N(C)C)ccc(c23)C1=O	-10.3	14.8	40.8*	-5.8	21.0	11.4
CN(C)CC/C=C1\c2ccccc2Sc2ccc(Cl)cc21	-18.5	9.2	2.3	-19.6	99.5*	98.2*
CNC(=O)C1CC(=O)N(CCc2ccc(C)cc2)C1 (centres undefined)	-1.1	1.9	-3.7	7.6	-4.0	-14.2
CCCN(C(=O)c1cnccn1)c1c(N)n(Cc2ccccc2)c(=O)[nH]c1=O	6.0	0.9	2.8	2.5	7.8	-1.8
CCc1ccc(OC2(C)CCN(Cc3ccccc3OC(F)F)C2)cc1 (centres undefined)	-2.3	-0.7	-0.4	-4.4	9.3	5.6
Cc1cc(=O)oc2c(C)c(OC(C)C(=O)Nc3ccc(N4CCC(C)CC4)cc3)ccc12 (centres undefined)	21.3*	-0.2	-2.4	-3.5	-13.6	-18.8
COc1ccc(CN(C)C(C)C(=O)Nc2ccc(S(=O)(=O)N3CCCCC3)cc2)c(OC)c1 (centres undefined)	-24.9	5.2	-5.0	-12.0	4.3	26.5*
COCCn1c(=NC(=O)CCS(=O)(=O)c2ccccc2)sc2ccccc21	-1.8	8.6	-0.8	-3.5	-1.3	1.9
COc1cccc(OCc2cc(C(=O)N3CCN(C4CCCC4)CC3)no2)c1	-6.2	4.2	-7.5	-5.7	29.4*	1.1
O=C(NCc1ccc(F)c(F)c1)C1Cc2c(-c3ccc4c(c3)OCO4)ccnc2O1 (centres undefined)	-3.7	0.6	-2.9	0.1	1.4	-5.4
Cc1ccc(-c2nc(C=Nc3cccc(C)c3)c(O)o2)cc1	18.3*	0.6	1.5	4.6	-0.5	-9.0
N#Cc1ccc(OCC(=O)N2CCCC2=O)cc1	0.4	0.7	0.7	3.7	5.2	-3.3
C/C(CC1CC2=C(CC1(C)C)C(C)(C)CCC2)=N\NC(N)=S (centres undefined)	2.2	0.8	3.6	42.9*	0.0	5.3
O=C(Nc1ccc(C(=O)N2CCCCC2)cc1)[C@H]1O[C@@H](n2ccc(=O)[nH]c2=O)[C@H](O)[C@@H]1O	-10.8	0.4	3.1	1.5	2.4	-3.3
CCc1ccc2[nH]c(=O)c(C(c3nnnn3Cc3ccc(OC)cc3)N3CCOCC3)cc2c1 (centres undefined)	-3.8	2.1	0.6	38.9*	-0.6	5.2
CC(C)N1C(=O)NC2NC(=O)N(C(C)C)C21 (centres undefined)	-3.0	0.4	0.2	-2.9	2.2	7.4
CN(C)CC/C=C1\c2cc(Cl)ccc2Sc2cc(F)c(F)cc21	-35.9	5.6	-19.9	-56.3	99.2*	98.2*
CC(=C/c1ccc(C(C)C)cc1)/C=N/NC(=O)Cn1nnnc1N	-12.3	-0.5	-14.8	-0.7	30.5*	-9.3
Cc1c(C2(O)CCCCC2)[nH]c2cnccc12	2.0	1.8	-11.5	5.7	6.6	-11.9
CC1COc2c3ccccc3nn21 (centres undefined)	-4.2	0.3	0.7	3.4	6.4	-9.8
SMILES	M5 PAM	M4 ag	M5 ag	M4 PAM	CHRM5 antagonist	CHRM4 antagonist
N#CC1(NC(=O)COC(=O)C2=COCCO2)CCCCC1	1.0	112.8*	19.2	4.0	10.6	7.4
CS(=O)(=O)N(Cc1ccc(C(=O)NN=C2CCCCCC2)cc1)c1ccccc1	24.7*	0.3	1.6	8.9	12.9	-2.0
CCn1c(/N=C/c2ccccc2O)nc2ccccc21	11.9	-0.1	-3.8	5.4	6.2	-12.6
NC(=O)c1cc([N+](=O)[O-])ccc1NCC1CCCCC1	8.5	-0.8	-3.2	7.7	10.2	-6.6
O=C(/C=C/c1ccc(F)cc1)NC(=S)NNC(=O)c1cnccn1	1.7	0.6	2.0	12.8	0.1	30.0*
Cc1ccnc(NS(=O)(=O)c2ccc(NC(=O)c3ccc(N4C(=O)CCC4=O)cc3)cc2)n1	6.3	0.1	4.2	6.1	-4.7	4.4
CCCCn1c(NCCN(C)C)nc2c1c(=O)[nH]c(=O)n2C	22.1*	1.2	-6.9	11.5	-3.2	-3.9
COC(=O)CC1=Nc2ccccc2NC(=O)C1	0.5	0.2	-5.3	-1.1	5.5	0.0
CCCCn1c(N)c(N(CC)C(=O)c2ccc(Cl)c(Cl)c2)c(=O)[nH]c1=O	-8.1	0.1	-3.3	-4.1	28.0*	3.4
CN(C)S(=O)(=O)c1ccc2c(c1)c(=O)c(C(=O)N1CCN(c3ccccn3)CC1)cn2C	-6.1	0.2	1.0	5.7	3.8	-8.0
COc1ccc(N/C(N)=N/c2nc(C)cc(C)n2)cc1	-6.7	7.1	0.5	-9.9	2.6	14.1
O=C(C(=O)N(Cc1ccccc1)Cc1ccccc1)c1c(-c2ccccc2)[nH]c2ccccc12	-17.4	18.9	4.1	-12.4	20.7	31.1*
CCOc1ccc(C(=O)Nc2cc(-c3nc4ccccc4[nH]3)ccc2C)cc1[N+](=O)[O-]	-2.1	6.3	-4.2	7.3	0.5	-1.4
CN1CCN(CCC(=O)N2c3ccccc3Sc3ccc(C(F)(F)F)cc32)CC1	-19.1	2.8	-6.0	-11.4	10.6	12.1
Cc1oc2c(c(=O)c1C)C(=O)CC(c1ccccc1)C2 (centres undefined)	-2.3	-0.9	0.8	7.2	42.9*	-2.8
CCCNC(=O)c1cc(C2CCCCN2S(=O)(=O)Cc2cccc(C(F)(F)F)c2)on1 (centres undefined)	-1.3	1.1	-1.8	0.3	3.1	-7.7
